Data on 13 compounds can be found in ChEMBL document CHEMBL1148346, “Tiplaxtinin, a novel, orally efficacious inhibitor of plasminogen activator inhibitor-1: design, synthesis, and preclinical characterization” (J Med Chem, 2004).

Data set [1] deals with Plasminogen activator inhibitor 1 (Homo sapiens, UniProt P05121). The data set is described as follows: Inhibition of human plasminogen activator inhibitor-1.
Data set [2] in a line: Relative bioavailability after oral dose of compound at 3 mg/kg in dogs. It is filed as ADME, organism-based, Canis lupus familiaris. The conditions noted are these: dog, in vivo. The method, boiled down:
(§1)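 Male beagle dogs given a single oral dose of 3 mg/kg. Plasma sampled, with Cmax and half-life derived and relative bioavailability calculated.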

The nature of data set [3]: Apparent half-life after single intravenous bolus of 1 mg/kg in dogs. It counts as ADME, organism-based, Canis lupus familiaris. Also on record: dose 1 mg/kg, route intravenous. The conditions noted are these: dog, in vivo. Summed up: (§2)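 Male beagle dogs given a single iv bolus of 1 mg/kg. Plasma sampled, with apparent half-life, Cmax and AUC0-∞ derived.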
Data set [4] can be described thus: AUC after administration at 2000 mg/kg/day in rats. It is filed as ADME, organism-based. As to conditions: rat, plasma.
Data set [5] can be described thus: AUC after administration at 100 mg/kg/day in dogs. It is filed as ADME, organism-based, Canis lupus familiaris. The conditions noted are these: dog, plasma.
The nature of data set [6]: AUC0-infinity after single intravenous bolus of 1 mg/kg in dogs. It is filed as ADME, organism-based, Canis lupus familiaris. Also on record: time infinity, dose 1 mg/kg, route intravenous. The conditions noted are these: dog, plasma. The method, boiled down:
as §2

Data set [7] is described as follows: Cmax after oral dose of compound at 3 mg/kg in dogs. It counts as ADME, organism-based, Canis lupus familiaris. The arrangement: dose 3 mg/kg, route oral. The conditions noted are these: dog, in vivo. The method, boiled down: as §1
A short description of data set [8]: Half-life after oral dose of compound at 3 mg/kg in dogs. It is filed as ADME, organism-based, Canis lupus familiaris. Also on record: dose 3 mg/kg, route oral. As to conditions: dog, in vivo. Summed up: as §1
The nature of data set [9]: Cmax after repeated oral dose of compound at 1 mg/kg in rats. Also on record: dose 1 mg/kg, route oral. It counts as ADME, organism-based. The conditions noted are these: rat, in vivo. Summed up: (§3)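 Male SD rats given repeated oral doses of 1 mg/kg. Plasma concentrations measured, with Cmax, half-life and AUC0-24 derived.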
Data set [10] is described as follows: Cmax after single intravenous bolus of 1 mg/kg in rats. It counts as ADME, organism-based. Also on record: dose 1 mg/kg, route intravenous. The conditions noted are these: rat, in vivo.
Data set [11] is described as follows: Half-life after repeated oral dose of compound at 1 mg/kg in rats. It is filed as ADME, organism-based. Also on record: dose 1 mg/kg, route oral. As to conditions: rat, in vivo. The method, boiled down:
as §3

Data set [12] can be described thus: Apparent half-life after single intravenous bolus of 1 mg/kg in rats. The conditions noted are these: rat, in vivo. It counts as ADME, organism-based. The arrangement: dose 1 mg/kg, route intravenous.
Data set [13] in a line: AUC0-24 after repeated oral dose of compound at 1 mg/kg in rats. As to conditions: rat, plasma. It counts as ADME, organism-based. Also on record: time < 24 hr, dose 1 mg/kg, route oral. The method, boiled down:
as §3

A short description of data set [14]: AUC0-infinity after single intravenous bolus of 1 mg/kg in rats. It counts as ADME, organism-based. The arrangement: time infinity, dose 1 mg/kg, route intravenous. As to conditions: rat, plasma.
The test system of data set [15] is Canis familiaris. The data set is described as follows: Oral efficacy in dog thrombosis model at 3 mg/kg expressed as occlusion time. It counts as functional, Canis lupus familiaris. Summed up: (§4)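 Anesthetized dogs dosed orally, then an electrolytic injury made in the coronary artery lumen. Occlusion was taken as zero flow, and flow, occlusion time and spontaneous reperfusion were monitored over 4 h. Three dogs per group, mean ± SEM.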

Data set [16] has as its system Canis familiaris. The data set is described as follows: Oral efficacy in dog thrombosis model at 3 mg/kg expressed as arterial occlusion. It is filed as functional, Canis lupus familiaris. The method, boiled down:
as §4

Data set [17] has as its system Canis familiaris. The data set is described as follows: Oral efficacy in dog thrombosis model at 3 mg/kg expressed as spontaneous reperfusion. It is filed as functional, Canis lupus familiaris. The method, boiled down: as §4
Data set [18] concerns Rattus norvegicus. The data set is described as follows: Oral efficacy in rat thrombosis model at 1 mg/kg expressed as carotid flow reduction. It is filed as functional. Summed up:
(§5)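 Anesthetized, instrumented rats dosed orally before chemical induction of an occlusive carotid artery thrombus. Time to occlusion, carotid flow, patency and thrombus weight compared with vehicle, four rats per group, mean ± SEM.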

In data set [19] the test system is Rattus norvegicus. The data set is described as follows: Oral efficacy in rat thrombosis model at 1 mg/kg expressed as arterial occlusion. It counts as functional. Summed up: as §5
Data set [20] concerns Rattus norvegicus. The data set is described as follows: Oral efficacy in rat thrombosis model at 1 mg/kg expressed as occlusion time. It is filed as functional. Summed up: as §5
Data set [21] relates to Rattus norvegicus. The data set is described as follows: Oral efficacy in rat thrombosis model at 1 mg/kg expressed as thrombus weight. It is filed as functional. Summed up:
as §5

The nature of data set [22]: Cmax after single intravenous bolus of 1 mg/kg in dogs. It counts as ADME, organism-based, Canis lupus familiaris. Also on record: dose 1 mg/kg, route intravenous. As to conditions: dog, in vivo. Summed up:
as §2

Data set [23] concerns Canis familiaris. The data set is described as follows: Oral efficacy in dog thrombosis model at 3 mg/kg expressed as coronary flow reduction.

Sequence of Plasminogen activator inhibitor 1 (P05121 whole entry): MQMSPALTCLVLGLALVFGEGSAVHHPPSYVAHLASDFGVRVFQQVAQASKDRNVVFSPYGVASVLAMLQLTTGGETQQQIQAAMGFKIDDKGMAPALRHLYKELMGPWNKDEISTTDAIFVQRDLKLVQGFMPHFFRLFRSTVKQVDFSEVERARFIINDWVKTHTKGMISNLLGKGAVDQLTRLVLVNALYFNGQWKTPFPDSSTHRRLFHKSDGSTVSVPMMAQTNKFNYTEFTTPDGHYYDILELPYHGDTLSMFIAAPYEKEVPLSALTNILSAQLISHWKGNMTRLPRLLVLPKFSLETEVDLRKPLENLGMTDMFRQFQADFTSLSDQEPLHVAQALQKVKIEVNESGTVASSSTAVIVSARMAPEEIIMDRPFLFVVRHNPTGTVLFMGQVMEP

As to `CC(C)(C)c1ccc(Cn2cc(C(=O)C(=O)O)c3cc(-c4cccc(C(C)(C)C)c4)ccc32)cc1`, the IC50 in data set [1] is 10 µM.

Take `O=C(O)c1ccc(-n2c(-c3ccccc3)cc3c2CCc2ccccc2-3)cc1O`: it took 13 µM to reach half-maximal inhibition in [1] (IC50).

`O=C(O)C(=O)c1cn(Cc2ccccc2)c2cc(-c3ccc(OC(F)(F)F)cc3)ccc12` displayed an IC50 in [1] of 17 µM.

Regarding `COc1cccc(-c2ccc3c(c2)c(C(=O)C(=O)O)cn3Cc2ccc(C(C)(C)C)cc2)c1`, the midpoint of inhibition in [1], the IC50, lay at 21 µM. This IC50 and that of the compound before are within 1.5-fold of each other.

Turning to `O=C(Nc1ccc(Cl)c(Cl)c1)c1ccc(CNc2cc([N+](=O)[O-])ccc2C(=O)O)cc1`, in data set [1], the IC50 was found to be 13 µM.

In the case of `CC(C)(C)c1ccc(Cn2cc(C(=O)C(=O)O)c3cc(-c4ccc(OC(F)(F)F)cc4)ccc32)cc1`, the concentration for half-maximal inhibition (IC50) in data set [1] was determined as 16 µM.

In [1], `O=C(O)C(=O)c1cn(Cc2ccccc2)c2cc(-c3ccccc3)ccc12` displayed an IC50 of 26 µM.

Consider `O=C(O)C(=O)c1cn(Cc2ccc(F)cc2)c2cc(-c3ccccc3)ccc12`, for which, in [1], the IC50 amounted to 35 µM.

As for `CC(C)(C)c1ccc(Cn2cc(C(=O)C(=O)O)c3ccc(-c4ccc(OC(F)(F)F)cc4)cc32)cc1`, in data set [1], the IC50 is > 50 µM.

On to `O=C(O)C(=O)c1cn(Cc2ccccc2)c2cccc(-c3ccc(OC(F)(F)F)cc3)c12`, for which the IC50 in data set [1] was > 50 µM.

In data set [1], `CN(C)CCSc1ccc(/C=c2\[nH]c(=O)/c(=C/c3ccccc3)[nH]c2=O)s1` returned an IC50 of 8 µM. In other words, the single-digit micromolar range.

Consider `Cc1cccc(-c2ccc3c(c2)c(C(=O)C(=O)O)cn3Cc2ccc(C(C)(C)C)cc2)c1` [ALEPLASININ], for which it took 8.6 µM to reach half-maximal inhibition in data set [1] (IC50).

`O=C(O)C(=O)c1cn(Cc2ccccc2)c2ccc(-c3ccc(OC(F)(F)F)cc3)cc12` [TIPLASININ] showed a bioavailability in data set [2] of 32%. The half-life in data set [3] was 3.73 h; in data set [8], 5.42 h; in data set [11] it was 4.1 h; in data set [12], 2.95 h. The AUC in data set [4] is ~1510 µg·h/mL; in [5], ~613 µg·h/mL. Moreover, the AUC(0-inf) amounted to 20.5 µg·h/mL in [6] and 2.45 µg·h/mL in data set [14]. The Cmax in data set [7] was 2140 ng/mL; in [9], 230 ng/mL; in data set [10], 4950 ng/mL; in [22] it was 13400 ng/mL. In addition, the AUC at 24 h in [13] was found to be 0.96 µg·h/mL. Moreover, the values for the Occlusion time in the data set on Canis familiaris [15] and in the data set on Rattus norvegicus [20] were 71.6 min and 50.5 min, respectively. The Arterial occlusion in the data set on Canis familiaris [16] is 100%; in the data set with Rattus norvegicus [19], 25%. The same compound gave a Spontaneous reperfusion in the data set on Canis familiaris [17] of 100%. The same compound showed a Carotid flow reduction in the data set on Rattus norvegicus [18] of 47.3%. The compound also displayed a Thrombus weight in the data set on Rattus norvegicus [21] of 0.5 mg. The same compound gave a Coronary flow reduction with Canis familiaris [23] of 66%.

By IC50 is commonly meant the point on the concentration scale where inhibition reaches its midpoint. A high value points to weaker potency in that assay. By bioavailability is commonly meant the share of a dose that reaches the circulation, judged against a reference dose that is usually intravenous. One may read the half-life as the time in which the quantity being followed falls by half. The term AUC denotes concentration integrated over time. Low readings indicate low exposure, high ones high exposure. A word on the AUC(0-inf): it is total exposure, with the tail of the curve extrapolated. Read a low AUC(0-inf) as low exposure. A word on the Cmax: it is the maximum level reached in the sampled fluid or tissue.
